From PubChem
TRPC4 potent – allosterically enhances the mouse TRPC4 cation channel. Q9QUQ5. HEK293 TRPC4beta/mu-opioid, DAMGO EC20, Fluo-4 Ca2+ flux; stronger effect = higher value. B-score at 10 µM. actives 0.42% (n = 310,000);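 active = B-score of calcium response area above 5 SD of library B-scores, with initial fluorescence ratio within 5 SD of library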
DSG3 Ab inh – human desmoglein-3 autoantibody binding inhibition | DSG3-coupled beads, scFv-anti-DSG3-GFP binding, flow cytometry; stronger effect = lower value | actives 0.48% (n = 310,000) | P32926 | binding (percent of control), % at 10 µM | AID 588358;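 active = binding more than 3 SD below its plate's average and above zero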;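 note: hits lower antibody fragment binding to DSG3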
Target sequence (P32926 whole entry, looked up, the tested form may be a part): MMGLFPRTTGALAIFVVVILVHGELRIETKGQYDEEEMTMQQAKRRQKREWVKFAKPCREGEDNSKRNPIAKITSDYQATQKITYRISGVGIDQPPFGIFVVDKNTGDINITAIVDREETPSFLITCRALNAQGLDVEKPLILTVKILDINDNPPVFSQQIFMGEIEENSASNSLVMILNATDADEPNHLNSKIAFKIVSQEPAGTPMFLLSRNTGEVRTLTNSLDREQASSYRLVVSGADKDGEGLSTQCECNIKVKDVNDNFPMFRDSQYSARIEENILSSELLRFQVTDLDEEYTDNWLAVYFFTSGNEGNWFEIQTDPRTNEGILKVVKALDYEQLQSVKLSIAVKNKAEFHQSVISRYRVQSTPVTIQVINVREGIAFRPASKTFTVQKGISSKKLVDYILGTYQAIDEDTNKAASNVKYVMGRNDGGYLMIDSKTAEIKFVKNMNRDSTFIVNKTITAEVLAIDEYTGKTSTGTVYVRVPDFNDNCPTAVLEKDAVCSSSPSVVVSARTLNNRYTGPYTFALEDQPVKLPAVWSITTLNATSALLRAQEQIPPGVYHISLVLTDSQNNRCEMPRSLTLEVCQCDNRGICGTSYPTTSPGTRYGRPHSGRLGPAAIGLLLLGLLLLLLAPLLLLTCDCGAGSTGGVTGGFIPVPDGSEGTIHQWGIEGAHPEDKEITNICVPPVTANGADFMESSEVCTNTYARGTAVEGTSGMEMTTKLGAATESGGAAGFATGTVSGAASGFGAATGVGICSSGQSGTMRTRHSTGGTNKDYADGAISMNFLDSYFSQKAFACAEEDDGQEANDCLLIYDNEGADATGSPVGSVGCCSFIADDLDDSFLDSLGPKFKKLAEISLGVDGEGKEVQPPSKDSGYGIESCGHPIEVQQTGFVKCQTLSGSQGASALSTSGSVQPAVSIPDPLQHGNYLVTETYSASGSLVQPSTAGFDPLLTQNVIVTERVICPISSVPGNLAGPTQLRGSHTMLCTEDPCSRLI
TRPC4 agonist – TRPC4 (mouse) channel activation; Q9QUQ5; HEK293 TRPC4beta/mu-opioid, Fluo4 calcium fluorescence; stronger effect = higher value; B-score at 10 µM; actives 0.49% (n = 310,000); AID 2237;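 active = B-score above 5 SD of library B-scores, and initial fluorescence ratio not above library mean plus 5 SD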;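 note: positive B-score marks a calcium rise read as TRPC4 activation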
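Assay system – TRPC4beta and mu-opioid receptor HEK293 stable cells · Measured by – Fluo4 fluorescence, kinetic · Schedule – dye loading 45 min room temperature, 110 s kinetic read · Read-out – B-scored integrated calcium fluorescence ratio · Controls – buffer and maximal DAMGO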
TRPC4 block – blocks the mouse TRPC4 cation channel; Q9QUQ5; HEK293 TRPC4beta/mu-opioid, DAMGO-evoked Fluo4 calcium flux; stronger effect = lower value; B-score at 10 µM; actives 0.39% (n = 300,000); AID 2247;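 active = B-score over 3 SD under the library average, no early fluorescence shift, positive overall ratio signal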
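material = TRPC4beta/mu-opioid receptor HEK293 cell line | probe or stimulus = sequential submaximal and maximal DAMGO stimulation | compound dosing = one concentration per compound | measured by = Fluo4 Ca2+ flux fluorescence | evaluation = integrated fluorescence ratio relative to baseline, converted to per-well B score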
TRPC6 inh – inhibitors of mouse TRPC6 channel. Q61143. HEK293-TRPC6, membrane potential dye, ACh-evoked depolarization; stronger effect = lower value. B-score at 10 µM. actives 1.1% (n = 310,000);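 active = B-score under library mean minus 3 SD, initial fluorescence not abnormally high, positive integrated signal ratio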;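 note: B-score derived from integrated fluorescence ratio over the kinetic read; more negative B-score means stronger inhibition of depolarization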
TRPC6 act – activators of mouse TRPC6 channel; HEK293-TRPC6 membrane potential dye fluorescence; stronger effect = higher value; B-score at 10 µM; actives 0.13% (n = 310,000); AID 2550;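 active = B-score of the integrated fluorescence ratio above library mean plus 3 SD, and starting fluorescence ratio within library mean plus 5 SD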;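 note: higher score means more depolarization so channel activation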
Numbers stand for hits; ! = a repeat was not active. A selection: hits, their analogues and other compounds. The true share with any hit is near 2.5%.

How did COc1ccc(-n2c(SCC(=O)Nc3nccs3)nnc2-c2ccc(Cl)cc2)cc1 do in these assays?
DSG3 Ab inh: -1.0

How did O=C(NCc1ccccc1Cl)c1cnc2ccccc2n1 do in these assays?
TRPC4 potent: 56; DSG3 Ab inh: inactive; TRPC4 agonist: inactive; TRPC4 block: inactive; TRPC6 inh: inactive; TRPC6 act: inactive

How did Cc1onc(-c2c(Cl)cccc2Cl)c1NC(=O)NN(C)C do in these assays?
TRPC4 potent: inactive; DSG3 Ab inh: inactive; TRPC4 agonist: inactive; TRPC4 block: inactive; TRPC6 inh: inactive; TRPC6 act: inactive

What do the screens show for `Cc1c(Br)c([N+](=O)[O-])nn1CC(=O)N1CCc2ccccc2C1`?
TRPC4 potent: inactive; DSG3 Ab inh: inactive; TRPC4 agonist: inactive; TRPC4 block: inactive; TRPC6 inh: inactive; TRPC6 act: inactive

How did CCOC(=O)N1CCC(NC(=O)c2cccc3c2C(=O)N(c2ccc(OC)cc2)C3)CC1 do in these assays?
TRPC4 potent: inactive; DSG3 Ab inh: inactive; TRPC4 agonist: inactive; TRPC4 block: inactive; TRPC6 inh: -7.8; TRPC6 act: inactive

How did O=C(NC1CC1)c1cc(-c2ccco2)nc2ccccc12 do in these assays?
TRPC4 potent: inactive; DSG3 Ab inh: 71.7; TRPC4 agonist: inactive; TRPC4 block: inactive; TRPC6 inh: inactive; TRPC6 act: inactive

Results for CCOCCCn1cnc2c(c1=O)c1nc3ccccc3nc1n2-c1ccccc1 ?
TRPC4 potent: inactive; DSG3 Ab inh: inactive; TRPC4 agonist: inactive; TRPC4 block: inactive; TRPC6 inh: inactive; TRPC6 act: inactive

Results for CC1(c2ccccc2)NC(=O)N(CC(=O)Nc2ccc(N3CCOCC3)cc2)C1=O (configuration not stated) ?
DSG3 Ab inh: inactive

How did O=S(=O)(NC1CCCCC1N1CCN(c2ccccc2F)CC1)c1ccc(Cl)cc1 (configuration not stated) do in these assays?
TRPC4 potent: 12; DSG3 Ab inh: inactive; TRPC4 agonist: inactive; TRPC4 block: inactive; TRPC6 inh: inactive; TRPC6 act: inactive

What do the screens show for `COc1ccc(NC(=O)c2ccc3c(c2)OCO3)cc1Cl`?
TRPC4 potent: inactive; DSG3 Ab inh: 46.1; TRPC4 agonist: inactive; TRPC4 block: inactive; TRPC6 inh: inactive; TRPC6 act: inactive

What do the screens show for `COc1cccc(NC(=S)N2CCCN(Cc3ccc(F)cc3)C2)c1`?
TRPC4 potent: inactive; DSG3 Ab inh: inactive; TRPC4 agonist: 45; TRPC4 block: inactive; TRPC6 inh: inactive; TRPC6 act: inactive

How did C[C@]12c3[nH]c4ccc(Cl)cc4c3CCN1C(=O)[C@@H](CC(=O)NCc1cccc(C(F)(F)F)c1)C[C@@H]2C(=O)N1CCCCC1 do in these assays?
DSG3 Ab inh: inactive

What do the screens show for `CCn1c(-c2ccc(N)cc2)nc2ccccc21`?
TRPC4 potent: inactive; DSG3 Ab inh: inactive; TRPC4 agonist: 71; TRPC4 block: inactive; TRPC6 inh: inactive; TRPC6 act: inactive

What do the screens show for `Cc1cc(N2CCN(S(=O)(=O)c3ccc(Cl)c(Cl)c3)CC2)c2ccccc2n1`?
TRPC4 potent: inactive; DSG3 Ab inh: inactive; TRPC4 agonist: inactive; TRPC4 block: inactive; TRPC6 inh: inactive; TRPC6 act: inactive

Results for CN1CCN(c2ccc(S(=O)(=O)N3CCCCC3)cc2NC(=O)COc2cccc(Cl)c2)CC1 ?
TRPC4 potent: 13; DSG3 Ab inh: inactive; TRPC4 agonist: inactive; TRPC4 block: inactive; TRPC6 inh: inactive; TRPC6 act: inactive

Results for O=C(NC12CC3CC(CC(C3)C1)C2)c1ccc([N+](=O)[O-])cc1 ?
TRPC4 potent: inactive; DSG3 Ab inh: inactive; TRPC4 agonist: inactive; TRPC4 block: inactive; TRPC6 inh: inactive; TRPC6 act: inactive

Results for CC(=O)c1ccc(N2CCN(C(=O)CCS(=O)(=O)c3ccc4c(c3)NC(=O)CS4)CC2)cc1 ?
TRPC4 potent: 17; DSG3 Ab inh: inactive; TRPC4 agonist: inactive; TRPC4 block: inactive; TRPC6 inh: inactive; TRPC6 act: inactive

How did COc1ccc(S(=O)(=O)n2nc(OC(C)=O)cc2N(C(C)=O)C(C)=O)cc1 do in these assays?
TRPC4 potent: inactive; DSG3 Ab inh: inactive; TRPC4 agonist: inactive; TRPC4 block: inactive; TRPC6 inh: inactive; TRPC6 act: inactive

How did CN(c1ccccc1)S(=O)(=O)c1cccc(C(=O)Nc2nn[nH]n2)c1 do in these assays?
TRPC4 potent: inactive; DSG3 Ab inh: inactive; TRPC4 agonist: inactive; TRPC4 block: inactive; TRPC6 inh: inactive; TRPC6 act: inactive

Results for N=c1c2c(ncn1Cc1ccco1)Oc1cc(O)ccc1C2c1ccccc1 (configuration not stated) ?
TRPC4 potent: inactive; DSG3 Ab inh: inactive; TRPC4 agonist: 57; TRPC4 block: inactive; TRPC6 inh: inactive; TRPC6 act: inactive

What do the screens show for `CCOc1c(Cl)cc(CNCC(C)C)cc1OC`?
TRPC4 potent: inactive; DSG3 Ab inh: inactive; TRPC4 agonist: inactive; TRPC4 block: inactive; TRPC6 inh: inactive; TRPC6 act: inactive

How did NS(=O)(=O)c1ccc(NC(=O)c2cc(-c3cccs3)nc3ccccc23)cc1 do in these assays?
TRPC4 potent: inactive; DSG3 Ab inh: 36; TRPC4 agonist: inactive; TRPC4 block: inactive; TRPC6 inh: inactive; TRPC6 act: inactive

How did COc1ccc(CC(=O)NCC(c2ccc(OC)cc2)N(C)C)cc1 (configuration not stated) do in these assays?
TRPC4 potent: inactive; DSG3 Ab inh: inactive; TRPC4 agonist: 216; TRPC4 block: inactive; TRPC6 inh: inactive; TRPC6 act: inactive

How did COc1ccc(C2=NOC(C(=O)Nc3ccc(C(C)=O)cc3)C2)cc1OC (configuration not stated) do in these assays?
TRPC4 potent: inactive; DSG3 Ab inh: inactive; TRPC4 agonist: inactive; TRPC4 block: inactive; TRPC6 inh: inactive; TRPC6 act: inactive

How did COc1cc2c(cc1NC(=S)NC(=O)/C=C/c1ccc(OC)c(OC)c1)oc1ccccc12 do in these assays?
DSG3 Ab inh: 68

What do the screens show for `CCN(CC(=O)NCc1ccccc1Cl)CC(=O)Nc1c(F)cccc1F`?
TRPC4 potent: inactive; DSG3 Ab inh: inactive; TRPC4 agonist: inactive; TRPC4 block: inactive; TRPC6 inh: inactive; TRPC6 act: inactive

Results for COc1ccc(NC(=O)CCN2CCN(C/C=C/c3ccccc3)CC2)cc1 ?
TRPC4 potent: inactive; DSG3 Ab inh: inactive; TRPC4 agonist: inactive; TRPC4 block: inactive; TRPC6 inh: inactive; TRPC6 act: inactive

How did O=S(=O)(c1ccccc1)[C@@]1(c2ccc(Br)cc2)C[C@@H]2ON=C(c3ccccc3)[C@@H]2C1 do in these assays?
TRPC4 potent: inactive; DSG3 Ab inh: inactive; TRPC4 agonist: inactive; TRPC4 block: inactive; TRPC6 inh: inactive; TRPC6 act: inactive

Results for Cc1ccc(C(=O)OCC(=O)Nc2cccc(S(=O)(=O)NC3=NCCCCC3)c2)c(C)c1 ?
TRPC4 potent: inactive; DSG3 Ab inh: 74.2; TRPC4 agonist: inactive; TRPC4 block: inactive; TRPC6 inh: inactive; TRPC6 act: inactive

Results for O=C(NCCCSc1ccccc1)c1cc(Br)ccc1O ?
TRPC4 potent: inactive; DSG3 Ab inh: inactive; TRPC4 agonist: inactive; TRPC4 block: inactive; TRPC6 inh: inactive; TRPC6 act: inactive

What do the screens show for `CCCCCN(C(=O)NC(=O)Nc1ccc(C)cc1)S(=O)(=O)c1ccccc1`?
TRPC4 potent: inactive; DSG3 Ab inh: inactive; TRPC4 agonist: inactive; TRPC4 block: inactive; TRPC6 inh: inactive; TRPC6 act: inactive
